GASC-1 inh: inhibitors of GASC-1 histone demethylase, primary screen, biochemical, fluorescence, DELFIA europium | Lysine-specific demethylase 4C (Homo sapiens), Q9H3R0 | GST-JMJD2C(1-420) H3K9me3 demethylation | inhibition, % at 2.35 µM | 0.069% of 330,000 active | AID 2099, 2009;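 active means more than half of a compound's replicate wells show inhibition beyond 50%, single wells judged on their own value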;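 further: signal counts dimethyl H3K9 product captured on neutravidin plate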
DAX1 inh-1: DAX1 (NR0B1) inhibitors, primary screen, cell-based, HEK293, Gal4-DAX1, luciferase luminescence | 0.99% of 340,000 active | Nuclear receptor subfamily 0 group B member 1 (Homo sapiens), P51843 | AID 504766, 2011 | inhibition, % at 6.75 µM | HEK293 Gal4-DAX1 luciferase reporter;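 active means inhibition above the mean over all tested compounds plus 3 SD, cut at about 4.2% in these data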;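 further: inhibition shows as a rise in luminescence from relieved DAX1 repression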
Target sequence (P51843 207-470 limits assumed): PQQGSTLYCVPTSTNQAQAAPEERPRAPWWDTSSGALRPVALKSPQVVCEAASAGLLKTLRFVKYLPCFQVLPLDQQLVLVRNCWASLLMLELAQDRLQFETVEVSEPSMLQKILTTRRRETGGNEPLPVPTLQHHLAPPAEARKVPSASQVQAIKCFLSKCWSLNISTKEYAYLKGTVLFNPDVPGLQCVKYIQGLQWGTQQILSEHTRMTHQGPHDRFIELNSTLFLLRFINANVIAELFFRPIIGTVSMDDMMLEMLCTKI
SMARCA2 act: SMARCA2 (BRM) function activators, primary screen, cell-based, luminescence, high throughput; MG213 cells, MMTV-luciferase reporter, dexamethasone, overnight; activation, % at 9.1 µM; 1% of 370,000 active; AID 652017, 2013; in the data active means activation above about 7.8%
DAX1 inh-2: DAX1 (NR0B1) inhibitors on StAR promoter, primary screen, cell-based, luminescence, SF-1 (NR5A1), full-length DAX-1; 1.1% of 370,000 active; AID 652010, 2013; HEK293T StAR-luciferase reporter, SF-1/DAX-1 repression relief; inhibition, % at 6.8 µM;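 active means inhibition above the mean over all tested compounds plus 3 SD, cut at about 3.6% in these data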;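 further: higher inhibition means more luminescence from relief of DAX-1 repression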
NR2E3 ag-1: NR2E3 agonists in two-hybrid cells, primary screen, cell-based, luminescence, CHO-S, Gal4-NCOR/VP16-NR2E3; Photoreceptor-specific nuclear receptor (Homo sapiens), Q9Y5X4; luciferase; inhibition of corepressor binding, % at 3.98 µM; 0.35% of 360,000 active; AID 602229, 2012;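 active means inhibition above the mean of all tested compounds plus 3 SD, cut at about 70% in these data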;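 further: higher means lower luciferase signal from less NR2E3 corepressor binding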
Target sequence (Q9Y5X4 whole entry, looked up, the tested form may be a part): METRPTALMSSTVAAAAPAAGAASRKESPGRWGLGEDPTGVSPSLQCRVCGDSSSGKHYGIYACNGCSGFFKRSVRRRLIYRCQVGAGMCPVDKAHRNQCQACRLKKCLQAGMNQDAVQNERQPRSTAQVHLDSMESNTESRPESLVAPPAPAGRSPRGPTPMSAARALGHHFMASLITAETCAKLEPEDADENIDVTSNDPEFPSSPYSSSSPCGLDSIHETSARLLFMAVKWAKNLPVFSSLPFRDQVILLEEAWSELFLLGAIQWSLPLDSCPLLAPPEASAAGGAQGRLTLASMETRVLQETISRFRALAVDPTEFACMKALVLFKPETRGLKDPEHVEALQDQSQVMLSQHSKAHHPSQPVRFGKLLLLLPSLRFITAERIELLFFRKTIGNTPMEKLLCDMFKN
NR2E3 ag-2: inhibitors of NR2E3-RetCOR corepressor binding, primary screen, NR2E3 agonist project, biochemical, TR-FRET, GST-NR2E3, biotin-RetCOR | AID 2300, 2010 | inhibition of corepressor binding, % at 4.78 µM | 1536-well | 0.12% of 320,000 active;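 active means percent inhibition above the cutoff of mean plus 3 SD of all tested compounds, set per screening campaign, cut at about 20% in these data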
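System: GST-tagged NR2E3 plus biotinylated RetCOR corepressor; Buffer or medium: pH 7.5 Tris-based buffer; Probe or stimulus: RetCOR corepressor, biotinylated, 7 nM; Doses: compound at 4.8 µM, single dose; Schedule: 5 h incubation at 4 °C; Technique: time-resolved FRET; Evaluation: percent inhibition of TR-FRET ratio; Replication: one well per compound, singlicate testing.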
DAX1 inh confirm: DAX1 (NR0B1) inhibitors relieving SF-1 repression, confirmation, cell-based, luminescence, HEK293T, full-length DAX-1, SF-1 activated StAR promoter; shares compounds with DAX1 inh-2; HEK293T StAR-promoter luciferase reporter, SF-1/DAX-1 repression; inhibition, % at 6.8 µM; 87% of 2,400 active;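 active means inhibition above the average of every tested compound plus 3 SD, cut at about 3.8% in these data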
SF1 mutant ctr: StAR reporter signal changes without DAX1, counter-screen for DAX1 inhibitor project, cell-based, luminescence, AF-2 mutant SF-1, transactivation. shares compounds with DAX1 inh-2. HEK293 StAR-luciferase, SF-1 AF2 mutant. inhibition, % at 6.8 µM. 78% of 2,400 active. AID 652136, 2013;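 active means inhibition above the mean of all tested compounds plus 3 SD, cut at about 3% in these data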
A number is an active result; . = inactive; / = no result given. Compounds with a hit are over-represented: about 3.2% of the library has one in this group of screens.

SMILES	GASC-1 inh	DAX1 inh-1	SMARCA2 act	DAX1 inh-2	NR2E3 ag-1	NR2E3 ag-2	DAX1 inh confirm	SF1 mutant ctr
CCc1ccc(NC(=O)c2onc(C)c2Cl)cc1	.	4.5	.	7.7	.	.	13	11
Fc1ccc(-c2nnc(-c3ccc(F)cc3)o2)cc1	.	.	.	.	.	/	/	/
COc1cc(OC)cc(C(=O)NCC(=O)OCc2nc3ccccc3s2)c1	.	6.9	.	4.8	.	.	13	7.4
O=C(Nc1ncccc1O)c1cc2ccccc2o1	.	.	.	26.9	.	.	27.4	14.0
COc1ccc(S[C@]2(C(=O)N3CCOCC3)CC(=O)N(C(=O)Nc3ccc(C)c(Cl)c3)[C@@H]2c2ccc(OC)cc2)cc1	/	/	.	.	/	/	/	/
O=C(NC1CCCCC1)C(c1ccc(-c2ccccc2)cc1)n1c(=O)c(-c2ccco2)nc2ccccc21 (stereo not drawn)	/	/	.	4.8	/	/	.	.
Oc1ccccc1-c1cc(-c2ccc3c(c2)OCCO3)n[nH]1	.	.	.	5.9	.	.	6.0	.
O=C(NC1=NCCS1)c1ccc(OCC2CCCO2)cc1 (stereo not drawn)	.	.	.	.	.	.	/	/
O=[N+]([O-])c1ccc(S(=O)(=O)NN=Cc2ccc3c(c2)OCO3)cc1	/	.	.	.	.	/	/	/
Nc1nc(N)c(N=Nc2ccccc2)c(=O)[nH]1	/	.	.	5.7	.	/	5.5	3.2
O=S1(=O)C=CCN1Cc1cn(Cc2ccc(Cl)cc2)nn1	/	/	.	.	/	/	/	/
CC(=O)c1cccc(NC(=O)Nc2ccc3c(c2)CCC3)c1	.	.	.	.	.	.	/	/
Cn1nc(C(F)(F)F)c(/C=N/OC(=O)c2ccccc2)c1SCc1ccc(Cl)cc1	.	.	.	.	.	.	/	/
Cc1ccc(C2=NNC(c3cccc(F)c3)S2)cc1 (stereo not drawn)	.	.	.	9.5	.	.	11.4	5.2
CN(C)CCN(C(=O)c1cccs1)c1nc2cc3c(cc2s1)OCCO3	.	.	.	5.1	.	.	4.7	5.0
O=C(Nc1ccccc1)/C(=C\c1cccs1)NC(=O)c1ccccc1	.	.	.	.	.	.	/	/
COC(=O)N1C[C@@H]2Oc3nccnc3O[C@@H]2C[C@@H]1c1ccccc1Br	/	/	.	.	/	/	/	/
O=C(Cn1nnc(-c2ccc(F)cc2)n1)Nc1cccc(S(=O)(=O)N2CCCC2)c1	.	.	.	.	.	.	/	/
CN1CCN(c2nc(-c3ccccn3)nc3ccccc23)CC1	.	.	.	.	.	.	/	/
Cc1cnc(NC(=O)c2ccc3ncsc3c2)s1	/	.	.	12.7	.	/	15.1	6.7
COc1ccc(C)c2sc(N(CCCN(C)C)C(=O)c3ccc(S(=O)(=O)N4CCc5ccccc5C4)cc3)nc12	.	.	.	5.2	.	.	.	.
CCN(CC)C(=O)c1ccc2c(c1)NC(=O)C(C)(C)O2	/	/	.	.	/	/	/	/
O=C(CCS(=O)(=O)c1ccccc1)N1CCN(c2ccccc2F)CC1	.	.	.	7.0	.	.	7.6	3.1
O=C(OC12CCCN(C1)/C(=C/c1ccc(Cl)cc1)C2)C1CCCCC1 (stereo not drawn)	/	/	.	.	/	/	/	/
CC(=C/c1ccccc1)/C=N/NC(=O)c1cccs1	.	/	.	.	.	.	/	/
SMILES	GASC-1 inh	DAX1 inh-1	SMARCA2 act	DAX1 inh-2	NR2E3 ag-1	NR2E3 ag-2	DAX1 inh confirm	SF1 mutant ctr
CCN1CCN(Cc2ccc(NC(=O)Nc3ccccc3Cl)cc2)CC1	.	4.6	.	5.4	.	.	11	8.6
Fc1ccc(-c2nnc(-c3ccc4ccccc4c3)o2)cc1	/	.	.	7.0	.	/	11	5.2
COC(=O)c1sccc1NC(=O)Nc1ccc(C)c(C)c1	.	.	.	13	.	/	17	9.7
COc1cccc(OCc2cc(C(=O)N(C)Cc3nccn3C)no2)c1	.	.	.	5.4	.	.	6.8	4.6
Cc1ccc(C(=O)OCC(=O)N2CCNC2=O)c(C)c1	/	.	.	6.9	.	/	7.1	5.9
O=C(O)CCCN1C(=O)C2C3CCC(C3)C2C1=O (stereo not drawn)	/	.	.	.	.	/	/	/
CC(=O)Nc1cccc(-c2nc3ccccc3o2)c1	.	.	.	.	.	.	/	/
CCN(CC)C(=O)CC[C@H]1CC[C@]2(CCCN(C3CCCCC3)C2)O1	/	/	.	.	/	/	/	/
O=C(OCC(=O)N1CCc2ccccc21)c1ccccc1[N+](=O)[O-]	/	.	.	7.1	.	.	16.8	9.6
CCOC(=O)Cc1c(C)c2c(C)[nH]nc2oc1=O	.	.	.	5.4	.	.	.	.
Cc1ccc2nc(-c3ccc(F)cc3)c(Cc3ccccn3)n2c1	/	/	.	9.3	.	/	8.1	6.7
O=C(NNC(=O)C1CC=CCC1C(=O)O)c1cccs1 (stereo not drawn)	.	.	.	.	.	.	/	/
COc1ccc(OC)c(S(=O)(=O)N2CCCC(c3noc(-c4ccc(C)cc4)n3)C2)c1 (stereo not drawn)	/	/	.	.	/	/	/	/
O=C(NCc1ccccc1)C1(C(=O)C2CC2)CC(c2ccccc2C(F)(F)F)=NO1 (stereo not drawn)	/	/	.	.	/	/	/	/
O=C(Nc1cccc(-c2ccc(N3CCOCC3)nn2)c1)c1ccccc1	.	.	.	4.7	.	.	.	.
CN(CCC#N)c1ccc(/C=C(\C#N)c2ccccn2)cc1	.	.	.	5.7	.	.	12	.
CCc1cc2c(COC(=O)c3cc(S(=O)(=O)N4CCOCC4)ccc3F)cc(=O)oc2cc1O	.	.	.	.	.	.	/	/
COc1ccc(-n2c(SCC(=O)Nc3ccc(S(=O)(=O)Nc4nccs4)cc3)nnc2-c2ccco2)cc1	/	/	.	.	/	/	/	/
COc1ccc(OC)c(NC(=O)Nc2ccc3c(c2)CCC3)c1	.	.	.	.	.	.	/	/
CC(=NNc1ccc2ccccc2n1)c1ccccc1O	/	.	.	5.9	.	/	.	.

Screens: PubChem, several laboratories
